Data as given in ChEMBL document CHEMBL4627297, “Comparative reactivity analysis of small-molecule thiol surrogates” (Bioorg Med Chem, 2020).

Key:
[1] = Drug reactivity against glutathione in pH 7.4 PBS buffer assessed as half life at 250 uM measured up to 72 hrs by HPLC analysis; format: ADME; conditions: PBS buffer with glutathione (thiol reactivity)
In short: (§1)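 Fragment (500 µM in PBS pH 7.4 with 10% acetonitrile and 200 µM indoprofen internal standard) was mixed 1:1 with 10 mM thiol surrogate in PBS. Final concentrations were 250 µM fragment, 5 mM thiol, 100 µM indoprofen and 5% acetonitrile, giving pseudo-first-order conditions. HPLC sampling at 0, 1, 2, 4, 8, 12, 24, 48 and 72 h.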

[2] = Drug reactivity against N-acetyl-cysteine in pH 7.4 PBS buffer assessed as half life at 250 uM measured up to 72 hrs by HPLC-MS analysis; format: ADME; conditions: PBS buffer with N-acetyl-cysteine (thiol reactivity); in short: as §1
[3] = Solubility of the compound in pH 7.4 PBS buffer; format: physicochemical
In short: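 Solubility was judged by eye as the absence of precipitation during the thiol reactivity incubations. Conditions were 250 µM fragment in PBS pH 7.4 with 5% acetonitrile, over up to 72 h.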

[4] = Drug reactivity against N-benzoyl-cysteine in pH 7.4 PBS buffer assessed as half life at 250 uM measured up to 72 hrs by HPLC-MS analysis; format: ADME; conditions: PBS buffer with N-benzoyl-cysteine (thiol reactivity); in short: as §1
[5] = Drug reactivity against cysteine in pH 7.4 PBS buffer assessed as half life at 250 uM measured up to 72 hrs by HPLC-MS/MS analysis; format: ADME; conditions: PBS buffer with cysteine (thiol reactivity); in short: as §1
[6] = Drug reactivity against N-bezoyl-cysteamine in pH 7.4 PBS buffer assessed as half life at 250 uM measured up to 72 hrs by HPLC analysis; format: ADME; conditions: PBS buffer with N-benzoyl-cysteamine (thiol reactivity); in short: as §1
[7] = Drug reactivity against cysteamine in pH 7.4 PBS buffer assessed as half life at 250 uM measured up to 72 hrs by HPLC-MS/MS analysis; format: ADME; conditions: PBS buffer with cysteamine (thiol reactivity); in short: as §1
[8] = Drug reactivity against N-benzoyl-glutathione in pH 7.4 PBS buffer assessed as half life at 250 uM measured up to 72 hrs by HPLC-MS/MS analysis; format: ADME; conditions: PBS buffer with N-benzoyl-glutathione (thiol reactivity); in short: as §1

half-life at 250 µM [1] | half-life at 250 µM [2] | solubility [3] | half-life at 250 µM [4] | half-life at 250 µM [5] | half-life at 250 µM [6] | half-life at 250 µM [7] | half-life at 250 µM [8] | SMILES
1890 min | 33 h | Soluble | > 3000 min | > 3000 min | > 3000 min | > 3000 min | 11.2 h | FC(F)(F)c1cc(S)cc(C(F)(F)F)c1
– | > 50 h | Soluble | > 3000 min | > 3000 min | > 3000 min | > 3000 min | > 50 h | Fc1cc(C(F)(F)F)cc(C(F)(F)F)c1
< 1.02 min | < 0.017 h | Soluble | < 1.02 min | < 1.02 min | < 1.02 min | < 1.02 min | < 0.017 h | C=CC(=O)Oc1cc(C(F)(F)F)cc(C(F)(F)F)c1
< 1.02 min | < 0.017 h | Soluble | < 1.02 min | < 1.02 min | < 1.02 min | < 1.02 min | < 0.017 h | O=C(CBr)c1cc(C(F)(F)F)cc(C(F)(F)F)c1

SMILES | half-life at 250 µM [1] | half-life at 250 µM [2] | solubility [3] | half-life at 250 µM [4] | half-life at 250 µM [5] | half-life at 250 µM [6] | half-life at 250 µM [7] | half-life at 250 µM [8]
FC(F)(F)c1cc(N=C=S)cc(C(F)(F)F)c1 | < 1.02 min | < 0.017 h | Soluble | 1.02 min | < 1.02 min | < 1.02 min | < 1.02 min | < 0.017 h
